SMILES strings stand for the structures. Values after ≈ are worked out from the molar mass of the structure shown. Where only a bound is given, the exact number is not on record here.

This assay has as its system Botrytis cinerea. Kind of assay: Fungicidal activity against Botryotinia fuckeliana assessed as inhibition of spore germination at 25 degC after 6 hr by microscopic analysis. In kind it is functional, organism-based. An outline of the steps: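 B. cinerea strain from a university plant disease institute, grown 2 weeks at 20 °C on PDA; conidia scraped into sterile water, filtered through cheesecloth, suspended in 0.1% Tween 20 and adjusted to 1.0 × 10⁶ spores/mL. Samples taken up in methanol and diluted in sterile water to a concentration series (methanol <1% final); 1% methanol control. 10 μL spore–sample aliquots on glass slides in triplicate, moist chamber, germination scored microscopically.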
For `C=C(C)n1c(=O)n(C(=O)c2ccco2)c2ccccc21`, the IC50 came out at 104 mg/L (≈ 387 µM).

Turning to `C=C(C)n1c(=O)n(C(=O)c2ccncc2)c2ccccc21`, the IC50 amounted to 152 mg/L (≈ 544 µM).

Take `C=C(C)n1c(=O)n(C(=O)CCCCC)c2ccccc21`: the IC50 is 129 mg/L (≈ 475 µM).

Turning to `C=C(C)n1c(=O)n(C(=O)C(C)C)c2ccccc21`, the IC50 amounted to 134 mg/L (≈ 548 µM).

Turning to `C=C(C)n1c(=O)n(C(=O)C(CC)CC)c2ccccc21`, the IC50 is 277 mg/L (≈ 1020 µM).

As for `C=C(C)n1c(=O)n(C(=O)CCC(C)C)c2ccccc21`, the IC50 was found to be 335 mg/L (≈ 1230 µM).

Consider `C=C(C)n1c(=O)n(C(=O)Cc2ccccc2)c2ccccc21`, for which the IC50 amounted to 168 mg/L (≈ 576 µM).

`C=C(C)n1c(=O)n(C(=O)Cc2ccc(Cl)cc2)c2ccccc21`: the 50% inhibitory concentration (IC50) is 17.3 mg/L (≈ 52.8 µM).

For `C=C(C)n1c(=O)n(C(=O)Cc2ccc3ccccc3c2)c2ccccc21`, the half-maximal inhibitory concentration (IC50) was more than 500 mg/L.

As for `C=C(C)n1c(=O)n(C(=O)CCc2ccccc2)c2ccccc21`, the 50% inhibitory concentration (IC50) was found to be 126 mg/L (≈ 410 µM).

In the case of `C=C(C)n1c(=O)n(C(=O)C(CC)c2ccccc2)c2ccccc21` (configuration not stated), the IC50 is 186 mg/L (≈ 580 µM).

Take `C=C(C)n1c(=O)n(C(=O)Cc2ccc(OC)cc2)c2ccccc21`: the IC50 is 118 mg/L (≈ 366 µM).

In the case of `C=C(C)n1c(=O)n(C(=O)COc2ccccc2)c2ccccc21`, the IC50 stood at 303 mg/L (≈ 983 µM).

Turning to `C=C(C)n1c(=O)n(C(=O)COc2ccc(Cl)cc2)c2ccccc21`, the half-maximal inhibitory concentration (IC50) stood at 108 mg/L (≈ 315 µM).

Turning to `C=C(C)n1c(=O)n(C(=O)CCCc2c[nH]c3ccccc23)c2ccccc21`, the IC50 stood at 302 mg/L (≈ 839 µM).

Turning to `C=CC(=O)n1c(=O)n(C(=C)C)c2ccccc21`, the half-maximal inhibitory concentration (IC50) was 32.2 mg/L (≈ 141 µM).

Regarding `C=C(C)C(=O)n1c(=O)n(C(=C)C)c2ccccc21`, the IC50 was determined as 64 mg/L (≈ 264 µM).

`C=C(C)n1c(=O)n(C(=O)c2ccccc2)c2ccccc21`: the IC50 stood at 81.9 mg/L (≈ 294 µM).

As for `C=C(C)n1c(=O)n(C(=O)c2ccc([N+](=O)[O-])cc2)c2ccccc21`, the IC50 was 93.3 mg/L (≈ 289 µM).

Regarding `C=C(C)n1c(=O)n(C(=O)c2ccccc2[N+](=O)[O-])c2ccccc21`, the IC50 was determined as 442 mg/L (≈ 1370 µM).

As for `C=C(C)n1c(=O)n(C(=O)c2ccc(Cl)cc2)c2ccccc21`, the half-inhibitory concentration (IC50) came out at 66.8 mg/L (≈ 214 µM).

Regarding `C=C(C)n1c(=O)n(C(=O)c2ccccc2Cl)c2ccccc21`, the IC50 turned out to be 17.2 mg/L (≈ 54.9 µM).

As to `C=C(C)n1c(=O)n(C(C)=O)c2ccccc21`, the IC50 was more than 500 mg/L.

In the case of `C=C(C)n1c(=O)n(C(=O)CC)c2ccccc21`, the IC50 was more than 500 mg/L.

As to `C=C(C)n1c(=O)n(C(=O)CCC)c2ccccc21`, the IC50 was more than 500 mg/L.

On to `C=C(C)n1c(=O)n(C(=O)CCCC)c2ccccc21`, for which the concentration for half-maximal inhibition (IC50) was found to be 254 mg/L (≈ 984 µM).

As to `Cc1cc(C)nc(Nc2ccccc2)n1` [PYRIMETHANIL], the concentration for half-maximal inhibition (IC50) is 209 mg/L (≈ 1050 µM).

As usually defined, the IC50 is the point on the concentration scale where inhibition reaches its midpoint.

These data come from ChEMBL document CHEMBL3044828, “Synthesis of 1-acyl-3-isopropenylbenzimidazolone derivatives and their activity against Botrytis cinerea” (J Agric Food Chem, 2010).
